In ChEMBL document CHEMBL1131335, “Modulation of receptor and receptor subtype affinities using diastereomeric and enantiomeric monosaccharide scaffolds as a means to structural and biological diversity. A new route to ether synthesis” (J Med Chem, 1998) one finds IC50 and Ki data, which are given here for 16 molecules.

Structures are written as SMILES.

The target of assay [1] is T1, Substance-P receptor (Homo sapiens, UniProt P25103). The assay is described as follows: Binding affinity was measured for Tachykinin receptor 1; Did not bind.
The next assay deals with Somatostatin receptor. The assay is described as follows: Binding affinity was measured for SRIF receptor on AtT-20 mouse pituitary cells. The assay is classed as cell-based. The following applies: pituitary gland cell.
Assay [2] concerns the target T1, Substance-P receptor. Put plainly: Binding affinity was measured for Tachykinin receptor 1.
Assay [3] deals with T2, Somatostatin receptor type 5 (Homo sapiens, UniProt P35346). The assay is described as follows: Binding affinity for human receptor subtype hSSTR5. In short, it runs like this:
(§1)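 Radioligand competition on membranes from CHO-K1 cells expressing hSSTR1–5, in 50 mM Tris-HCl pH 7.8 with 1 mM EGTA, 5 mM MgCl2 and protease inhibitors (leupeptin, pepstatin, bacitracin, aprotinin). Compounds ran 0.01–10,000 nM as seven-point full-log titrations, in triplicate, in at least two separate experiments. Incubation was 45 min at room temperature, then filtration onto PEI-pretreated GF/C filters and scintillation counting.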

Assay [4] concerns the target Somatostatin receptor type 3 (Homo sapiens, UniProt P32745). The assay is described as follows: Binding affinity for human receptor subtype hSSTR3. In short, it runs like this:
(§2)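 Radioligand competition on membranes from CHO-K1 cells expressing hSSTR1–5, in 50 mM Tris-HCl pH 7.8 with 1 mM EGTA, 5 mM MgCl2 and protease inhibitors (leupeptin, pepstatin, bacitracin, aprotinin). Tracer was [125I-Tyr11]SRIF-14 at 0.1 nM final. Compounds ran 0.01–10,000 nM as seven-point full-log titrations, in triplicate, in at least two separate experiments. Incubation was 45 min at room temperature, then filtration onto PEI-pretreated GF/C filters and scintillation counting.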

Assay [5] has as its target Somatostatin receptor type 4 (Homo sapiens, UniProt P31391). Put plainly: Binding affinity for human receptor subtype hSSTR4. In short, it runs like this:
as §2

The target of assay [6] is Somatostatin receptor type 1 (Homo sapiens, UniProt P30872). Put plainly: Binding affinity for human receptor subtype hSSTR1. An outline of the steps:
as §1

For assay [7], the target named is Somatostatin receptor type 2 (Homo sapiens, UniProt P30874). Put plainly: Binding affinity for human receptor subtype hSSTR2. In short, it runs like this:
as §1

Assay [8] addresses T2, Somatostatin receptor type 5. The assay is described as follows: Binding affinity for human receptor subtype hSSTR5.; Did not bind. An outline of the steps: as §2

T1 sequence (P25103 whole entry): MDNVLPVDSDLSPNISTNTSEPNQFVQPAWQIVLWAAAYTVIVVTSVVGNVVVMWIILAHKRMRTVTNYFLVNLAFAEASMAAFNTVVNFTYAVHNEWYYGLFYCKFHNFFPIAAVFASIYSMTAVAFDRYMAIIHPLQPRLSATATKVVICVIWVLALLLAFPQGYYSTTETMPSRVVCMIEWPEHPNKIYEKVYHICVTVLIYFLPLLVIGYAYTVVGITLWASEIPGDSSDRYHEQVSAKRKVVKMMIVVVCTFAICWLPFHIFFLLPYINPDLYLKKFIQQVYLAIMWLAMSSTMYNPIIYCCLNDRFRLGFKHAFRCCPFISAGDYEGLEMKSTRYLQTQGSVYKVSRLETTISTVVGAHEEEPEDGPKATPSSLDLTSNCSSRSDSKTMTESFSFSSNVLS
T2 sequence (P35346 whole entry): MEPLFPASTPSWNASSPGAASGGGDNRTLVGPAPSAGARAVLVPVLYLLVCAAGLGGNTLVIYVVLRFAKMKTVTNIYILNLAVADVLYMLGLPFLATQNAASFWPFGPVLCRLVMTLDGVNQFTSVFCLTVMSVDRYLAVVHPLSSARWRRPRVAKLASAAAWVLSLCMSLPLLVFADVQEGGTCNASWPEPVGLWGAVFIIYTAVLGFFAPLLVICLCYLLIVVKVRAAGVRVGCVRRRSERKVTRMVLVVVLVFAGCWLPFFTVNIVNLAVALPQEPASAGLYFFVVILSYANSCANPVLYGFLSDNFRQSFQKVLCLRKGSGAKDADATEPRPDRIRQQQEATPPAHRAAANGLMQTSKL
Chain of Somatostatin receptor type 3 (P32745 whole entry): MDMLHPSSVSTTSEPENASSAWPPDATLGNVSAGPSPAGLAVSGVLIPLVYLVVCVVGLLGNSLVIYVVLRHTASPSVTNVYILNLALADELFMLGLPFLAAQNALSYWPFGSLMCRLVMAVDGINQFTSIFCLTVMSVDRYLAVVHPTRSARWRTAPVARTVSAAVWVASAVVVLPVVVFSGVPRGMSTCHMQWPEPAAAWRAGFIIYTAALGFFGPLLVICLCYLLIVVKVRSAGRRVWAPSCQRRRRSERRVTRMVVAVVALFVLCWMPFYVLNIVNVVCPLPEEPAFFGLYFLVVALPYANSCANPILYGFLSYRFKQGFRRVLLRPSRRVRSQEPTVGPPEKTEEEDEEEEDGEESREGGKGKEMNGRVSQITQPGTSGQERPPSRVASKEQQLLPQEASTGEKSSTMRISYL
Chain of Somatostatin receptor type 2 (P30874 whole entry): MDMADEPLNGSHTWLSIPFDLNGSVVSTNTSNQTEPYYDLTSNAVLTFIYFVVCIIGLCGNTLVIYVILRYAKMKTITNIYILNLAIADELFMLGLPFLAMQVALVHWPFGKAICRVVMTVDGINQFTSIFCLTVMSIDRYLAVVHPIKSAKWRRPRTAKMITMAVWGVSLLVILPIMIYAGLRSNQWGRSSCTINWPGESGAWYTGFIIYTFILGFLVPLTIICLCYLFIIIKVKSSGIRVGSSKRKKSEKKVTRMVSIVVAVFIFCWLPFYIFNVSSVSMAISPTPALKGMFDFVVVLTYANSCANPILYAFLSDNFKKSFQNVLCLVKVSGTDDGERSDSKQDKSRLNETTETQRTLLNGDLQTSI
Chain of Somatostatin receptor type 4 (P31391 whole entry): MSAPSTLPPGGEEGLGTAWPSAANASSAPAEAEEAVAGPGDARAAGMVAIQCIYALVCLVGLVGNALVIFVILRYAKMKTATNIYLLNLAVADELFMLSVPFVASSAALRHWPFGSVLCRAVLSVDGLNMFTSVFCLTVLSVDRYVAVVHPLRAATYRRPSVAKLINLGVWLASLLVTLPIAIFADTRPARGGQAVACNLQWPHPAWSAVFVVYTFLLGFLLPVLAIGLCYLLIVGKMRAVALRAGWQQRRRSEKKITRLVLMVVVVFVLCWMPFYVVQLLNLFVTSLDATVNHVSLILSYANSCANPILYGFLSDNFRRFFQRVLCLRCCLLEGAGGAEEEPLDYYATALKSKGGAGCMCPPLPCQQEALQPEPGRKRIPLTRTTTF
Chain of Somatostatin receptor type 1 (P30872 whole entry): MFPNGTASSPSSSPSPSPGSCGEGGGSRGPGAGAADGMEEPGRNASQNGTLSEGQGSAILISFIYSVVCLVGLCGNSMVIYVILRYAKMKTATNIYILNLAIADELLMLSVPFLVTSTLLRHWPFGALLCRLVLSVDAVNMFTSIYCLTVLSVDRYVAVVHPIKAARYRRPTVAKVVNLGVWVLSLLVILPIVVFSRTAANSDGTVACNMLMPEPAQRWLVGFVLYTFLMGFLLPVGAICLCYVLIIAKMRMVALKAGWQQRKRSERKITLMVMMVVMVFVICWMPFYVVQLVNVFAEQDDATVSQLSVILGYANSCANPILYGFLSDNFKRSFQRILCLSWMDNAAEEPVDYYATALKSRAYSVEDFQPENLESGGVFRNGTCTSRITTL

One may read the IC50 as the concentration that gives 50% inhibition. The low end stands for greater potency in that assay, the high end for weaker potency in that assay. With `CC(=O)NCCCCCOC[C@H]1O[C@@H](OCCc2c[nH]c3ccccc23)[C@H](OCc2ccc3ccccc3c2)[C@@H](OCc2ccccc2)[C@@H]1OCc1ccccc1`, the IC50 result at Substance-P receptor [1] was “Not Active”.
Take `NCCCCCOC[C@H]1O[C@@H](OCCc2c[nH]c3ccccc23)[C@H](OCc2ccccc2)C[C@@H]1OCc1ccccc1`: on Somatostatin receptor, the concentration for half-maximal inhibition (IC50) worked out at 8.4 µM.
For `CC(=O)NCCCCCOC[C@H]1O[C@@H](OCCc2c[nH]c3ccccc23)[C@H](OCc2ccc(F)cc2)[C@@H](OCc2ccccc2)[C@@H]1OCc1ccccc1`, on Substance-P receptor [2], the IC50 was found to be 0.209 µM.
`OCCCCCNC[C@H]1O[C@@H](OCCc2c[nH]c3ccccc23)[C@H](OCc2ccccc2)[C@@H](OCc2ccccc2)[C@@H]1OCc1ccccc1` gave an IC50 on Somatostatin receptor of 14 µM.
What is called Ki is a measure of affinity in units of concentration, obtained from inhibition or displacement. The low end stands for a stronger hold on the target, the high end for a looser hold on the target. Regarding `NCCCCCNC[C@H]1O[C@@H](OCCc2c[nH]c3ccccc23)[C@H](OCc2ccccc2)[C@@H](OCc2ccccc2)[C@@H]1OCc1ccccc1`, the Ki in [3] amounted to 1.3 µM; in [4] it was 0.6 µM; in [5] it was 0.5 µM; in [6], 2.1 µM; in assay [7], 0.6 µM. This molecule also registered an IC50 at Somatostatin receptor of 13 µM.
Take `Fc1ccc(COC[C@H]2O[C@@H](OCCc3c[nH]c4ccccc34)[C@H](OCc3ccc4ccccc4c3)[C@@H](OCc3ccccc3)[C@@H]2OCc2ccccc2)cc1`: the IC50 entry on Substance-P receptor [1] is recorded as “Not Active”.
Regarding `Fc1ccc(CO[C@H]2[C@H](OCCc3c[nH]c4ccccc34)O[C@H](COCc3ccc4ccccc4c3)[C@@H](OCc3ccccc3)[C@@H]2OCc2ccccc2)cc1`, at Substance-P receptor [1], the IC50 entry was “Not Active”.
For the molecule `NCCCCCCOC[C@H]1O[C@@H](OCCc2c[nH]c3ccccc23)[C@H](OCc2ccccc2)C[C@@H]1OCc1ccccc1`, on Somatostatin receptor, the IC50 turned out to be 7 µM.
In the case of `NCCCCCOC[C@@H]1O[C@H](OCCc2c[nH]c3ccccc23)[C@H](OCc2c[nH]cn2)[C@H](OCc2ccccc2)[C@H]1OCc1ccccc1`, the Ki entry in assay [8] was “Not Active”.
Consider `Fc1ccc(OC[C@H]2O[C@@H](OCCc3c[nH]c4ccccc34)[C@H](OCc3ccc4ccccc4c3)[C@@H](OCc3ccccc3)[C@@H]2OCc2ccccc2)cc1`, for which, on Substance-P receptor [1], the IC50 result is listed as “Not Active”.
At Somatostatin receptor, `NCCCCCOC[C@H]1O[C@@H](CCc2c[nH]c3ccccc23)[C@H](OCc2ccccc2)[C@@H](OCc2ccccc2)[C@@H]1OCc1ccccc1` gave an IC50 of 22 µM.
In turn, `NCCCCCOC[C@H]1O[C@@H](OCCc2c[nH]c3ccccc23)[C@H](OCc2c[nH]cn2)C[C@@H]1OCc1ccccc1` showed an IC50 on Somatostatin receptor of 4.1 µM.
`CO[C@@H]1O[C@H](COCCCCCN)[C@@H](OCc2ccccc2)[C@H](OCc2c[nH]cn2)[C@H]1OCc1ccccc1` came in with an IC50 at Somatostatin receptor of 5.6 µM.
On the same count and under the same terms, to `CO[C@@H]1O[C@H](COCCCCCN)[C@@H](OCc2ccccc2)[C@H](OCc2ccccc2)[C@H]1OCc1ccccc1` belongs 5.9 µM; to `OCCCCCCNC[C@H]1O[C@@H](OCCc2c[nH]c3ccccc23)[C@H](OCc2ccccc2)C[C@@H]1OCc1ccccc1`, 5.1 µM.
At Substance-P receptor [2], `C[C@@H](O)[C@@H]1NC(=O)[C@H](Cc2ccc(F)cc2)NC(=O)[C@@H](Cc2c[nH]c3ccccc23)NC(=O)[C@H](Cc2ccc3ccccc3c2)NC(=O)[C@@H]2CCCN2C(=O)[C@H](Cc2ccccc2)NC1=O` registered an IC50 of 0.065 µM.
